# PAFAH2 inh: PAFAH2 (human) inhibition. 340,000 tested, 0.99% active. recombinant PAFAH2, FP-rhodamine activity probe, fluorescence polarization. inhibition, % at 3.39 µM. AID 492956. Q99487;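 active = inhibition above the mean over all tested compounds plus 3 SD, cut at about 30% in these data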;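 note: inhibitors block probe labeling of enzyme so polarization drops; 0% = enzyme with DMSO and 100% = wells lacking PAFAH2 protein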
# PAFAH1B2 inh: blocks human PAF acetylhydrolase 1b catalytic subunit 2; inhibition, % at 3.39 µM; AID 492953; P68402; recombinant PAFAH1B2, FP-rhodamine activity probe, fluorescence polarization; 340,000 tested, 1.2% active;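 active = inhibition above the mean of all tested compounds plus 3 SD, cut at about 24% in these data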;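 note: 0% = enzyme with DMSO and 100% = wells lacking PAFAH1B2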
# PAFAH1B3 FP inh: blocks human PAF acetylhydrolase 1B catalytic subunit 3; AID 492972; 340,000 tested, 0.28% active; Q15102; recombinant PAFAH1B3, FP-rhodamine probe, fluorescence polarization; inhibition, % at 3.39 µM;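 active = inhibition above the screen-wide average of all tested compounds plus 3 SD, cut at about 25% in these data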;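 note: 0% = enzyme with DMSO only and 100% = wells lacking PAFAH1B3 protein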
# RBBP9 inh: human RBBP9 hydrolase inhibition; O75884; recombinant RBBP9, FP-Rh probe fluorescence polarization; inhibition, % at 7.94 µM; 220,000 tested, 0.2% active;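 active = inhibition above the campaign mean of all tested compounds plus 3 SD, cut at about 14% in these data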;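 note: plate controls were DMSO wells with RBBP9 for no effect and wells lacking RBBP9 protein for full effect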
# Target sequence (O75884 whole entry, looked up): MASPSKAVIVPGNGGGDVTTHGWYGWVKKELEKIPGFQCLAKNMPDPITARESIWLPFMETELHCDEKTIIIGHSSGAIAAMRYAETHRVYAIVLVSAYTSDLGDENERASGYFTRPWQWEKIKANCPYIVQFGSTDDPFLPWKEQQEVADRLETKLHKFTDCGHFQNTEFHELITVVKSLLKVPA
#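 Controls: DMSO-treated enzyme wells and wells lacking RBBP9 | Material: RBBP9 protein | Technique: Fluorescence polarization | Replication: Single well per compound, no replicates | Buffer or medium: Tris-NaCl-Pluronic buffer, pH 8.0 | Timing: 30 min compound preincubation, 45 min probe labeling, 25 °C | Read-out basis: Percent inhibition from mP, scaled between DMSO and no-protein wells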
# pPAFAH inh: inhibitors of human plasma PAF acetylhydrolase (pPAFAH) | Q13093 | recombinant pPAFAH, FP-rhodamine probe fluorescence polarization | inhibition, % at 3.39 µM | 330,000 tested, 1.5% active | AID 463082;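 active = inhibition above the mean inhibition across the screen plus 3 SD, cut at about 25% in these data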;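 note: inhibitors block binding of the rhodamine activity-based probe so polarization drops; 0% = enzyme with DMSO and 100% = wells lacking pPAFAH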
# Target sequence (Q13093 whole entry, looked up): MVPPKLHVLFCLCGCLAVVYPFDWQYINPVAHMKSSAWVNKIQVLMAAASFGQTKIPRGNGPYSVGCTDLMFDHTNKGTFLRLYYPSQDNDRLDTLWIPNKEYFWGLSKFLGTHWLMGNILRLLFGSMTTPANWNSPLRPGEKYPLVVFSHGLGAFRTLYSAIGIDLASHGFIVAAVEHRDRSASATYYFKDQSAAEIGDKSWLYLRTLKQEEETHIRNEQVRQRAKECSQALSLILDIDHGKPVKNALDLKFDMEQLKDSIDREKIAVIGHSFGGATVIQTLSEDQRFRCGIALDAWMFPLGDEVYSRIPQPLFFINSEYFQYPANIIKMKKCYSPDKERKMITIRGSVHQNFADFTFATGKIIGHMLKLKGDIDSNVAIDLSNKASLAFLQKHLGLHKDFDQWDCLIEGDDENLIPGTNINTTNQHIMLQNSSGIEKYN
# * marks the source's active call; other numbers are inactive results; . = no result given. Hits are enriched below; roughly 2.7% of the tested compounds scored in any of these assays.
SMILES,PAFAH2 inh,PAFAH1B2 inh,PAFAH1B3 FP inh,RBBP9 inh,pPAFAH inh
CCCCOC(=O)c1ccccc1C(=O)OCc1ccccc1,3,-1,2,.,-1
Cc1ccccc1N1C(=O)/C(=C/c2ccco2)C(=O)NC1=S,.,.,.,.,91*
O=C(N/N=C/c1c(O)n(Cc2ccco2)c(=O)[nH]c1=O)c1ccccc1O,35*,15,9,-8,30*
O=C1CN=C(c2ccccc2)c2ccccc2N1Cc1ccc(C(F)(F)F)cc1,4,59*,1,3,3
O=C1NC(=O)N(CCNc2ncc(C(F)(F)F)cc2Cl)C(=O)C1Cc1ccc(Cl)cc1 (stereo unspecified),2,29*,13,0,7
COc1ccc2c(c1O)C13CCN(C)C(C2)C1CCC(=O)C3 (stereo unspecified),.,.,.,.,1
O=C1NC(=O)C(=Cc2ccc(SC3CCCCC3)o2)C(=O)N1,45*,88*,13,-10,12
O=c1c2ccccc2nc(/C=C/c2ccc(O)c(O)c2)n1-c1ccccc1,1,-1,8,.,30*
CCOc1ccc(-n2c(O)c(C=Nc3ccc(N4CCOCC4)cc3)c(=O)[nH]c2=O)cc1,-7,3,-1,-4,2
CCN(CC)c1ccc(N=Cc2c(O)n(-c3ccc(OC)cc3)c(=O)[nH]c2=O)cc1,1,1,5,5,25*
COc1ccc(S(=O)(=O)N2CC3CC(C2)c2cccc(=O)n2C3)cc1 (stereo unspecified),-2,0,4,-5,2
O=C(c1cn(Cc2ccccc2)c2ccccc12)C1CC1,-3,3,1,-5,-5
C[N+](C)(C)CC(=O)Nc1ccc(Cl)cc1C(=O)c1ccccc1,3,2,12,-2,-6
O=c1[nH]c(=S)n(-c2ccccc2F)c(O)c1C=Nc1ccc(N2CCOCC2)cc1,33*,8,1,0,29*
COC(=O)C1=C(c2c(C)noc2C)C[C@@H]2CC[C@H]1N2C(=O)NCc1ccc(C(F)(F)F)cc1,1,24*,9,.,0
CCC(=O)c1ccc(OCC(=O)N2CCN(CC(=O)Nc3ccccc3C(F)(F)F)CC2)cc1,2,6,5,.,3
Cn1cnnc1Sc1cc(N2CCNCC2)ccc1[N+](=O)[O-],-1,5,0,-6,1
O=C(O)c1ccc2c(c1)C1C(Cl)C(Sc3ccccc3[N+](=O)[O-])CC1C(c1cccc([N+](=O)[O-])c1)N2 (stereo unspecified),52*,24,41*,11,.
CCN(CC)c1ccc(/C=C2\C(=O)NC(=O)N(Cc3ccco3)C2=O)cc1,13,-6,-11,-7,6
O=C(O)c1c[nH]c2ccc(S(=O)(=O)N(CCCl)CCCl)cc12,15,37*,5,-1,-7
O=C(c1ccco1)c1cn(Cc2ccccc2)c2ccccc12,3,-5,-2,1,30*
O=C1NC(=O)N(Cc2ccccc2)C(=O)/C1=C\c1ccco1,11,7,8,-11,20
Cc1cc(OCC(=O)NC(Cc2ccc(Cl)cc2)C(=O)O)c2c3c(c(=O)oc2c1)CCCC3 (stereo unspecified),9,30*,8,.,5
CCn1c(O)c(/C=N/NC(=O)c2ccccc2)c(=O)n(CC)c1=S,.,.,.,-2,22
CC(C)(C)c1ccc(S(=O)(=O)N2CC3CC(C2)c2cccc(=O)n2C3)cc1 (stereo unspecified),8,26*,11,-2,4
SMILES,PAFAH2 inh,PAFAH1B2 inh,PAFAH1B3 FP inh,RBBP9 inh,pPAFAH inh
CCC(=O)c1cn(Cc2ccccc2C#N)c2ccccc12,3,4,3,-9,8
O=C1NC(=S)SC1=Cc1ccc(N(CCCl)CCCl)cc1,9,28*,6,.,.
CCN(CC)c1ccc(N=Cc2c(O)n(-c3ccc(Cl)cc3)c(=O)[nH]c2=O)cc1,-2,6,6,-2,2
O=C(N/N=C/c1c(O)n(C2CCCCC2)c(=S)[nH]c1=O)c1ccccc1O,13,13,3,.,32*
O=C(O)c1cccc2c1NC(c1cccc([N+](=O)[O-])c1)C1CC(Sc3ccccc3[N+](=O)[O-])C(Cl)C21 (stereo unspecified),37*,18,11,4,.
COc1ccc2c(c1)NP(=S)(Oc1ccccc1)N2 (stereo unspecified),4,11,4,6,7
O=S(=O)(c1ccc(Cl)cc1)c1ccc(Cl)cc1,4,66*,10,.,-2
CN(C)C(=O)Oc1ccc(OCc2nc3ccccc3[nH]2)cc1,1,4,-3,-4,0
O=C(COC(=O)Cc1ccccc1)NNC(=O)c1ccc([N+](=O)[O-])cc1,3,1,0,.,28*
Cn1c(O)c(C(=Nc2ccccc2)SCc2ccc(Cl)cc2)c(=O)n(C)c1=O,12,26*,5,0,4
CN[C@H]1C[C@H]2O[C@@](C)([C@H]1OC)n1c3ccccc3c3c4c(c5c6ccccc6n2c5c31)C(=O)NC4,.,.,.,0,40*
CCc1cc2c(s1)NC(=O)CN=C2c1cccs1,2,-1,5,-4,33*
CCCCNS(=O)(=O)c1ccc(OCC(=O)N2CCN(Cc3ccc4c(c3)OCO4)CC2)cc1,4,6,0,.,12
Cc1cc(C)cc(-n2c(O)c(C=Nc3ccc(N4CCOCC4)cc3)c(=O)[nH]c2=S)c1,5,1,-4,-5,6
COc1ccc2c(CN3CC=C(c4ccccc4)CC3)cc(=O)oc2c1,0,-1,8,-1,-1
CC1=NN(c2ccccc2)C(=O)C1/C=C1/C(=O)NC(=O)N(c2cccc(C)c2)C1=O (stereo unspecified),.,.,.,-3,.
CCCCN1C(=O)/C(=C\c2ccco2)C(=O)N(CCc2ccccc2)C1=O,9,-4,-18,-15,29*
Cc1cc(OCC(=O)NCc2ccncc2)c2c3c(c(=O)oc2c1)CCC3,4,2,-6,.,3
CC(=O)O[C@H]1CCC2C3CCC4=CC(=O)CCC4=C3C=C[C@@]21C (stereo partly specified),1,1,4,.,9
Cc1c(C(=O)O)cc(-c2ccccc2)n1Cc1ccccc1,1,28*,5,.,4
CCC1(C)CN(S(=O)(=O)OCC(Cl)(Cl)Cl)C(=O)N1 (stereo unspecified),6,5,8,.,-2
CN(C)C1=C(C#N)C(c2ccccc2)=NP(N(C)C)(N(C)C)=N1,4,-8,2,4,4
CCC(=O)c1cn(Cc2ccccc2)c2ccccc12,-6,9,14,-2,2
Cc1ccccc1CCNCc1ccc(Br)cc1,-2,-4,5,-7,-3
Cn1cccc1/C=C1/C(=O)NC(=O)N(Cc2ccc(F)cc2)C1=O,12,29*,22,-7,13
O=C1NC(=O)N(Cc2ccco2)C(=O)/C1=C/c1cccn1CCOc1ccccc1Cl,28,15,6,-5,26*
